Read-outs that look alike come from different tables or passages of the source.
How the values were obtained:
[1] = Plasma teriparatide acetate pharmacokinetics after subcutaneous injection; type: in vivo, human
Procedure, shortened: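 Vials were reconstituted in saline at use. 28.2 μg was given sc into the abdomen; 56.5 μg sc into the upper arm, in Cohort 1 with saline at the other site. Plasma was drawn pre-dose and at 0.25–6 h post-dose on days 1 and 36, frozen, and assayed centrally by IRMA (LLOQ 21.46 pg/mL). Noncompartmental parameters; values below LLOQ set to zero for means; arithmetic mean ± SD.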

[2] = test system: bone turnover markers (P1NP, OC, serum NTX, CTX, urine NTX); experiment: Changes in trough values of bone turnover markers; type: in vivo, human; details: for GMRs (trough to baseline) of serum P1NP and serum OC: 6 weeks, then steady until day 43; for GMRs (trough to baseline) of serum NTX, serum CTX, and urine NTX: after the 6-week treatments
Procedure, shortened: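 Healthy postmenopausal women received sc synthetic human PTH 1-34 or saline placebo for 6 weeks. Markers were sampled pre-dose on days 1, 8, 15, 22, 29 and 36 and on day 43. Serum P1NP and CTX were measured by ECLIA, OC by IRMA, serum and urine NTX by ELISA; CTX only on days 1, 8, 29 and 43. Samples were assayed centrally. GMR of log-transformed trough to baseline, with 95% CI, by ANOVA per group.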

[3] = subjects with severe renal impairment (eGFR 15.0–29.9 mL/min/1.73 m^2); cited from earlier work
[4] = test system: patients with osteoporosis; details: TOWER trial, once-weekly 56.5 μg, cited from earlier work
[5] = test system: subjects of phase 2b trial; details: cited from earlier work
[6] = test system: healthy Japanese postmenopausal women; experiment: Safety: incidence of adverse events; type: in vivo, human; details: 6 weeks, n = 20
Procedure, shortened: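 Randomized, single-blind, saline placebo-controlled trial in healthy Japanese postmenopausal women, with sc dosing for 6 weeks. Adverse events came from self-report, interviews or other tests, with onset, severity, seriousness, outcome and drug relationship recorded. Coding used MedDRA v17.1 preferred terms. Vital signs, 12-lead ECG, haematology, blood biochemistry and urinalysis were also monitored.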

[7] = test system: subjects in the safety assessment population; details: 24-month open-label once-weekly trial, cited from earlier work
[8] = Cohort 1 BIW: 28.2 μg twice weekly sc, intervals 3, 4 days
[9] = Cohort 1 QW: 56.5 μg once weekly sc
[10] = Cohort 2 BIW: 28.2 μg twice weekly sc, intervals 2, 5 days
[11] = Cohort 3 BIW: 28.2 μg twice weekly sc, intervals 1, 6 days

Tmax ([1]; human, plasma, sc, 28.2 ug): ≤ 60 min | half-life ([1]; human, plasma, sc, 28.2 ug): 44.3 ± 6.12 min | accumulation of teriparatide acetate in plasma ([1]; multiple dosing of once-weekly 56.5 μg, 6 weeks): no accumulation | AUCinf and Cmax relative to the once-weekly 56.5-μg group ([1]; twice-weekly 28.2-μg groups): approximately half | accumulation in the plasma ([1]; twice-weekly 28.2-μg injection treatment, regardless of dosing intervals, 6 weeks): not observed
Compound: CC[C@H](C)[C@H](NC(=O)[C@H](CCC(=O)O)NC(=O)[C@H](CO)NC(=O)[C@@H](NC(=O)[C@@H](N)CO)C(C)C)C(=O)N[C@@H](CCC(N)=O)C(=O)N[C@@H](CC(C)C)C(=O)N[C@@H](CCSC)C(=O)N[C@@H](Cc1cnc[nH]1)C(=O)N[C@@H](CC(N)=O)C(=O)N[C@@H](CC(C)C)C(=O)NCC(=O)N[C@@H](CCCCN)C(=O)N[C@@H](Cc1cnc[nH]1)C(=O)N[C@@H](CC(C)C)C(=O)N[C@@H](CC(N)=O)C(=O)N[C@@H](CO)C(=O)N[C@@H](CCSC)C(=O)N[C@@H](CCC(=O)O)C(=O)N[C@@H](CCCN=C(N)N)C(=O)N[C@H](C(=O)N[C@@H](CCC(=O)O)C(=O)N[C@@H](Cc1c[nH]c2ccccc12)C(=O)N[C@@H](CC(C)C)C(=O)N[C@@H](CCCN=C(N)N)C(=O)N[C@@H](CCCCN)C(=O)N[C@@H](CCCCN)C(=O)N[C@@H](CC(C)C)C(=O)N[C@@H](CCC(N)=O)C(=O)N[C@@H](CC(=O)O)C(=O)N[C@H](C(=O)N[C@@H](Cc1cnc[nH]1)C(=O)N[C@@H](CC(N)=O)C(=O)N[C@@H](Cc1ccccc1)C(=O)O)C(C)C)C(C)C [teriparatide]
GMRs (trough to baseline) of serum P1NP and serum OC ([2]; all 3 twice-weekly 28.2-μg groups): similarly increased to day 29 or day 36 | GMRs (trough to baseline) of serum NTX, serum CTX, and urine NTX ([2]; all twice-weekly 28.2-μg groups): did not increase | GMRs (trough to baseline) of serum P1NP and serum OC ([2]; once-weekly 56.5-μg group): similarly increased to day 29 or day 36 | GMRs (trough to baseline) of serum NTX, serum CTX, and urine NTX ([2]; once-weekly 56.5-μg group): did not increase | elimination half-life [3]: significantly prolonged | adverse events, subjects affected ([4]; 271 of 290 subjects): 93.4% | Malaise ([4]; n = 21 of 290): 7.2% | abdominal discomfort ([4]; n = 22 of 290): 7.6% | Vomiting ([4]; n = 33 of 290): 11.4% | Headache ([4]; n = 39 of 290): 13.4% | Nausea ([4]; n = 59 of 290): 20.3% | Incidence of adverse events ([5]; once-weekly 14.1-μg dosing group, 14 of 73 subjects): 19.2% | frequency of nausea ([5]; once-weekly 14.1-μg group, 4 of 73 patients): 5.5% | Incidence of adverse events ([5]; once-weekly 28.2-μg dosing group, 14 of 75): 18.7% | frequency of nausea ([5]; once-weekly 28.2-μg group, 7 of 75): 9.3% | Incidence of adverse events ([5]; once-weekly 56.5-μg dosing group, 30 of 72): 41.7% | frequency of nausea ([5]; once-weekly 56.5-μg group, 15 of 72): 20.8% | Abdominal pain [6, 8]: 0 (0.0) number of subjects (%) | Adverse events, Total [6, 8]: 12 (60.0) number of subjects (%) | Alanine aminotransferase increased [6, 8]: 0 (0.0) number of subjects (%) | Arthralgia [6, 8]: 0 (0.0) number of subjects (%) | Aspartate aminotransferase increased [6, 8]: 0 (0.0) number of subjects (%) | Blood pressure decreased [6, 8]: 0 (0.0) number of subjects (%) | Chest discomfort [6, 8]: 0 (0.0) number of subjects (%) | Constipation [6, 8]: 0 (0.0) number of subjects (%) | Dizziness [6, 8]: 1 (5.0) number of subjects (%) | Dyspepsia [6, 8]: 1 (5.0) number of subjects (%) | Feeling abnormal [6, 8]: 0 (0.0) number of subjects (%) | Fractured coccyx [6, 8]: 1 (5.0) number of subjects (%) | Gamma-glutamyltransferase increased [6, 8]: 0 (0.0) number of subjects (%) | Headache [6, 8]: 5 (25.0) number of subjects (%) | Injection site erythema [6, 8]: 2 (10.0) number of subjects (%) | Malaise [6, 8]: 2 (10.0) number of subjects (%) | Nasopharyngitis [6, 8]: 0 (0.0) number of subjects (%) | Nausea [6, 8]: 9 (45.0) number of subjects (%) | Pruritus [6, 8]: 0 (0.0) number of subjects (%) | Rash [6, 8]: 0 (0.0) number of subjects (%) | Somnolence [6, 8]: 0 (0.0) number of subjects (%) | Vomiting [6, 8]: 4 (20.0) number of subjects (%) | Abdominal pain [6, 9]: 0 (0.0) number of subjects (%) | Adverse events, Total [6, 9]: 18 (90.0) number of subjects (%) | Alanine aminotransferase increased [6, 9]: 2 (10.0) number of subjects (%) | Arthralgia [6, 9]: 1 (5.0) number of subjects (%) | Aspartate aminotransferase increased [6, 9]: 1 (5.0) number of subjects (%) | Blood pressure decreased [6, 9]: 1 (5.0) number of subjects (%) | Chest discomfort [6, 9]: 0 (0.0) number of subjects (%) | Constipation [6, 9]: 1 (5.0) number of subjects (%) | Dizziness [6, 9]: 3 (15.0) number of subjects (%) | Dyspepsia [6, 9]: 0 (0.0) number of subjects (%) | Feeling abnormal [6, 9]: 0 (0.0) number of subjects (%) | Fractured coccyx [6, 9]: 0 (0.0) number of subjects (%) | Gamma-glutamyltransferase increased [6, 9]: 1 (5.0) number of subjects (%) | Headache [6, 9]: 15 (75.0) number of subjects (%) | Injection site erythema [6, 9]: 2 (10.0) number of subjects (%) | Malaise [6, 9]: 4 (20.0) number of subjects (%) | Nasopharyngitis [6, 9]: 0 (0.0) number of subjects (%) | Nausea [6, 9]: 18 (90.0) number of subjects (%) | Pruritus [6, 9]: 0 (0.0) number of subjects (%) | Rash [6, 9]: 0 (0.0) number of subjects (%) | Somnolence [6, 9]: 1 (5.0) number of subjects (%) | Vomiting [6, 9]: 14 (70.0) number of subjects (%) | Abdominal pain [6, 10]: 1 (5.0) number of subjects (%) | Adverse events, Total [6, 10]: 12 (60.0) number of subjects (%) | Alanine aminotransferase increased [6, 10]: 0 (0.0) number of subjects (%) | Arthralgia [6, 10]: 0 (0.0) number of subjects (%) | Aspartate aminotransferase increased [6, 10]: 0 (0.0) number of subjects (%) | Blood pressure decreased [6, 10]: 0 (0.0) number of subjects (%) | Chest discomfort [6, 10]: 1 (5.0) number of subjects (%) | Constipation [6, 10]: 0 (0.0) number of subjects (%) | Dizziness [6, 10]: 0 (0.0) number of subjects (%) | Dyspepsia [6, 10]: 0 (0.0) number of subjects (%) | Feeling abnormal [6, 10]: 1 (5.0) number of subjects (%) | Fractured coccyx [6, 10]: 0 (0.0) number of subjects (%) | Gamma-glutamyltransferase increased [6, 10]: 0 (0.0) number of subjects (%) | Headache [6, 10]: 4 (20.0) number of subjects (%) | Injection site erythema [6, 10]: 3 (15.0) number of subjects (%) | Malaise [6, 10]: 0 (0.0) number of subjects (%) | Nasopharyngitis [6, 10]: 1 (5.0) number of subjects (%) | Nausea [6, 10]: 10 (50.0) number of subjects (%) | Pruritus [6, 10]: 0 (0.0) number of subjects (%) | Rash [6, 10]: 0 (0.0) number of subjects (%) | Somnolence [6, 10]: 0 (0.0) number of subjects (%) | Vomiting [6, 10]: 5 (25.0) number of subjects (%) | Abdominal pain [6, 11]: 0 (0.0) number of subjects (%) | Adverse events, Total [6, 11]: 16 (80.0) number of subjects (%) | Alanine aminotransferase increased [6, 11]: 0 (0.0) number of subjects (%) | Arthralgia [6, 11]: 0 (0.0) number of subjects (%) | Aspartate aminotransferase increased [6, 11]: 0 (0.0) number of subjects (%) | Blood pressure decreased [6, 11]: 0 (0.0) number of subjects (%) | Chest discomfort [6, 11]: 0 (0.0) number of subjects (%) | Constipation [6, 11]: 0 (0.0) number of subjects (%) | Dizziness [6, 11]: 0 (0.0) number of subjects (%) | Dyspepsia [6, 11]: 0 (0.0) number of subjects (%) | Feeling abnormal [6, 11]: 0 (0.0) number of subjects (%) | Fractured coccyx [6, 11]: 0 (0.0) number of subjects (%) | Gamma-glutamyltransferase increased [6, 11]: 0 (0.0) number of subjects (%) | Headache [6, 11]: 6 (30.0) number of subjects (%) | Injection site erythema [6, 11]: 13 (65.0) number of subjects (%) | Malaise [6, 11]: 0 (0.0) number of subjects (%) | Nasopharyngitis [6, 11]: 0 (0.0) number of subjects (%) | Nausea [6, 11]: 10 (50.0) number of subjects (%) | Pruritus [6, 11]: 1 (5.0) number of subjects (%) | Rash [6, 11]: 1 (5.0) number of subjects (%) | Somnolence [6, 11]: 0 (0.0) number of subjects (%) | Vomiting [6, 11]: 6 (30.0) number of subjects (%) | adverse events, subjects affected ([7]; 181 of 189 subjects): 95.8% | abdominal discomfort ([7]; n = 25 of 189): 13.2% | Malaise ([7]; n = 33 of 189): 17.5% | Headache ([7]; n = 37 of 189): 19.6% | Vomiting ([7]; n = 42 of 189): 22.2% | Nausea ([7]; n = 69 of 189): 36.5%
